# Columns and labels:
# Type in all cases: functional
# Rattus norvegicus [1] = species on record: Rattus norvegicus; assay: Evaluated for effect against passive cutaneous anaphylaxis in rats immunized with DNP-As and B. pertussis; PCA (log2)
# In short: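 Rats were immunized with 1 mg DNP-As and 10^10 B. pertussis on day 0 and boosted with 0.5 mg DNP-As on day 5. Drug was given at 100 (mg/kg)/day ip for 5 days from day 0, and serum was taken on day 8. PCA was read in male Wistar rats after id serum, with iv DNP-As and Evans blue. Titer is the greatest dilution with a spot >5 mm; means ± SE of eight rats.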
# Rattus norvegicus [2] = species on record: Rattus norvegicus; assay: Evaluated for effect against passive hemagglutinination in rats immunized with DNP-As and B. pertussis; PHA(log2)
# In short: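 Rats were immunized day 0 with 1 mg DNP-As plus 10¹⁰ killed B. pertussis, boosted day 5 with 0.5 mg DNP-As alone, and titers read on day 8. Dosing was 100 (mg/kg)/day ip for 5 days from day 0. Serum dilutions were incubated with DNP-As-coupled sheep erythrocytes for 2 h at 37 °C; complete agglutination endpoint as 2^n; means ± SE, eight rats.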
# Mus musculus [3] = species on record: Mus musculus; assay: Evaluated for effect against passive hemagglutinination in female BALB/c mice immunized with 10 ug of DNP-As and 2 mg of Al(OH3) after day 21; PHA(log2)
# In short: (§1)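 Female BALB/c mice were given 10 μg DNP-As and 2 mg Al(OH)3 on day 0, then 100 (mg/kg)/day po in 2% NaHCO3 for 5 days after immunization. Pooled sera from five mice (days 10, 21, 30) were serially diluted and mixed with sheep red cells coupled to DNP-As via glutaraldehyde, then held 2 h at 37 °C. Titer is the greatest dilution with complete agglutination, expressed as n of 2^n.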
# Mus musculus [4] = species on record: Mus musculus; assay: Evaluated for effect against passive hemagglutinination in female BALB/c mice immunized with 10 ug of DNP-As and 2 mg of Al(OH3) after day 30; PHA(log2); in short: as §1
# Mus musculus [5] = species on record: Mus musculus; assay: Evaluated for effect against passive cutaneous anaphylaxis in female BALB/c mice immunized with 10 ug of DNP-As and 2 mg of Al(OH3) after day 10; PCA (log2)
# In short: (§2)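 Female BALB/c mice received 10 μg DNP-As and 2 mg Al(OH)3 on day 0, then 100 (mg/kg)/day po in 2% NaHCO3 for 5 days after immunization. Sera were taken on days 10, 21 and 30 and pooled from five mice. PCA was done in normal male Wistar rats: serum id in duplicate, then 1 mg DNP-As with 5 mg Evans blue iv; titer is the greatest dilution with a reaction >5 mm.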
# Mus musculus [6] = species on record: Mus musculus; assay: Evaluated for effect against passive cutaneous anaphylaxis in female BALB/c mice immunized with 10 ug of DNP-As and 2 mg of Al(OH3) after day 21; PCA (log2); in short: as §2
# Mus musculus [7] = species on record: Mus musculus; assay: Evaluated for effect against passive cutaneous anaphylaxis in female BALB/c mice immunized with 10 ug of DNP-As and 2 mg of Al(OH3) after day 30; PCA (log2); in short: as §2
# Mus musculus [8] = species on record: Mus musculus; assay: Evaluated for effect against passive hemagglutinination in female BALB/c mice immunized with 10 ug of DNP-As and 2 mg of Al(OH3) after day 10; PHA(log2); in short: as §1
# Mus musculus [9] = species on record: Mus musculus; assay: Evaluated for effect against passive cutaneous anaphylaxis (PCA) in female BALB/c mice immunized with 10 ug of DNP-As and 2 mg of Al(OH3) after day 10; PCA (log2); in short: as §2
# Mus musculus [10] = species on record: Mus musculus; assay: Evaluated for effect against passive cutaneous anaphylaxis (PCA) in female BALB/c mice immunized with 10 ug of DNP-As and 2 mg of Al(OH3) after day 21; PCA (log2); in short: as §2
# Mus musculus [11] = species on record: Mus musculus; assay: Evaluated for effect against passive cutaneous anaphylaxis (PCA) in female BALB/c mice immunized with 10 ug of DNP-As and 2 mg of Al(OH3) after day 30; PCA (log2); in short: as §2
# Mus musculus [12] = species on record: Mus musculus; assay: Evaluated for effect against passive hemagglutinination (PHA) in female BALB/c mice immunized with 10 ug of DNP-As and 2 mg of Al(OH3) after day 21; PHA(log2); in short: as §1
# Mus musculus [13] = species on record: Mus musculus; assay: Evaluated for effect against passive hemagglutinination (PHA) in female BALB/c mice immunized with 10 ug of DNP-As and 2 mg of Al(OH3) after day 30; PHA(log2); in short: as §1
# Mus musculus [14] = species on record: Mus musculus; assay: Evaluated for effect against passive hemagglutinination (PHA) in female BALB/c mice immunized with 10 ug of DNP-As and 2 mg of Al(OH3) after day 10; PHA(log2); in short: as §1
# Rattus norvegicus [15] = species on record: Rattus norvegicus; assay: Evaluated for effect against passive cutaneous anaphylaxis in female wistar rats; PCA (log2)
# In short: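 Female Wistar rats (190–210 g) were immunized with 1 mg DNP-As plus 10^10 killed B. pertussis on day 0 and boosted with 0.5 mg DNP-As on day 5; serum was taken on day 8. Drug was given at 100 (mg/kg)/day po in 2% NaHCO3 for 5 days from day 0. Serum was then tested by PCA in normal male rats (Evans blue readout, >5 mm cutoff). Values are means ± SE, n=8.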
# Rattus norvegicus [16] = species on record: Rattus norvegicus; assay: Evaluated for effect against passive hemagglutinination in female wistar rats; PHA(log2)
# In short: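 Female Wistar rats were immunized with 1 mg DNP-As plus 10¹⁰ killed B. pertussis on day 0, boosted on day 5 with 0.5 mg DNP-As, and sera taken on day 8. Compound in 2% NaHCO₃ was given at 100 (mg/kg)/day po for 5 days from day 0. Hemagglutination used DNP-As-coupled sheep RBC, 2 h at 37 °C; titer is the highest complete-agglutination dilution (log2); mean ± SE, eight rats.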
smiles,measurement,setting,value
O=P1(N(CCCl)CCCl)NCCCO1 (centres undefined) [CYCLOPHOSPHAMIDE ANHYDROUS],PCA,Rattus norvegicus [1],<2
same,PHA,Rattus norvegicus [2],1.3
OC[C@@]1(OCc2ccccc2)OC[C@@H](O)[C@H](O)[C@@H]1O,PHA,Mus musculus [3],5
same,PHA,Mus musculus [4],6
same,PCA,Mus musculus [5],8.6
same,PCA,Mus musculus [6],9
same,PCA,Mus musculus [7],8.4
same,PHA,Mus musculus [8],6
same,PCA,Rattus norvegicus [1],7
same,PHA,Rattus norvegicus [2],9
CCO[C@]1(CO)OC[C@@H](O)[C@H](O)[C@@H]1O,PCA,Mus musculus [9],7.9
same,PCA,Mus musculus [10],8.3
same,PCA,Mus musculus [11],7.8
same,PHA,Mus musculus [12],5
same,PHA,Mus musculus [13],6
same,PHA,Mus musculus [14],5
same,PCA,Rattus norvegicus [15],6.7
same,PCA,Rattus norvegicus [1],7.1
same,PHA,Rattus norvegicus [16],8.5
same,PHA,Rattus norvegicus [2],7.9
CCCO[C@@]1(CO)O[C@H](CO)[C@@H](O)[C@@H]1O,PCA,Rattus norvegicus [1],7.3
CCCCO[C@@]1(CO)O[C@H](CO)[C@@H](O)[C@@H]1O,PCA,Rattus norvegicus [1],6.7
CCO[C@@]1(CO)O[C@H](CO)[C@@H](O)[C@@H]1O,PCA,Rattus norvegicus [1],6.5
CCO[C@]1(CO)O[C@H](CO)[C@@H](O)[C@@H]1O,PCA,Rattus norvegicus [1],6.1

# — ChEMBL document CHEMBL1121993, “A specific inhibitor of IgE-antibody formation: n-pentyl beta-D-fructopyranoside” (1982)
